An excerpt weighted towards active compounds, which were near 2.2% of everything screened.
MT1-MMP txn act: MT1-MMP promoter reporter activation – cell-based, luciferase luminescence, primary screen; HT1080 MT1-MMP promoter luciferase reporter, overnight; stronger effect = higher value; activation factor at 10 µM; 86,000 tested, 0.16% active;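 active = activation factor of at least 2 for MT1-MMP transcription at 10 µM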
Calb biofilm kill: clotrimazole potentiators killing Candida biofilms, primary screen, with clotrimazole, Alamar Blue | C. albicans biofilm + clotrimazole | inhibition, % at 6 µM | 85,000 tested, 0.14% active;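 active = inhibition above 20%; inactive = inhibition below 20%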;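 note: preformed 24 hr biofilms exposed to compound for 48 hr; 0% = biofilm without compound and 100% = blank killed by clotrimazole plus chlorhexidine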
SF-1 act: activators of human SF-1, primary screen, cell-based, CHO-K1, Gal4-SF-1 LBD, luciferase luminescence | Steroidogenic factor 1 (Homo sapiens), Q13285 | CHO-K1 Gal4-SF-1 LBD luciferase reporter; % increase over DMSO SF-1-specific signal | activation, % at 10 µM | 65,000 tested, 1.9% active | AID 522, 2006;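 active = activation above the mean activation of all tested compounds plus 3 SD, cut at about 50% in these data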
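Assay system: CHO-K1 cells co-transfected with Gal4 DBD–human SF-1 LBD, 5xGal4 luciferase reporter / Input: 4,000 cells per well / Incubation: 20 h compound exposure at 37 °C after 1 h cell settling / Detection: SteadyLite luciferase luminescence / Control set: DMSO negative control and −SF1 background wells / Replication: one test per compound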
RORA act: activators of orphan receptor RORA, primary screen, cell-based, luminescence | Nuclear receptor ROR-alpha (Homo sapiens), P35398 | CHO-K1 Gal4-RORA LBD luciferase reporter; percent increase over mock-subtracted basal signal | activation, % at 10 µM | 65,000 tested, 1.5% active | AID 560, 2006;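 active = activation above the mean of all tested compounds plus 3 SD, cut at about 49% in these data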;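 note: 0% = DMSO-treated RORA cells and 100% = added signal equal to DMSO minus mock-transfected cells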
CD11b adhes inh: inhibitors of CD11b/CD18 adhesion to fibrinogen, primary screen, K562 cells, luminescence; Integrin beta-2 (Homo sapiens) + Integrin alpha-M (Homo sapiens), P05107+P11215; ATPlite luminescence; Mn2+ added to activate the integrin; inhibition, % at 10 µM; 93,000 tested, 0.54% active;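 active = primary inhibition of 50% or more at 10 µM, then 40% or more on retest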
Target sequence (P05107 whole entry, looked up, other chains not shown): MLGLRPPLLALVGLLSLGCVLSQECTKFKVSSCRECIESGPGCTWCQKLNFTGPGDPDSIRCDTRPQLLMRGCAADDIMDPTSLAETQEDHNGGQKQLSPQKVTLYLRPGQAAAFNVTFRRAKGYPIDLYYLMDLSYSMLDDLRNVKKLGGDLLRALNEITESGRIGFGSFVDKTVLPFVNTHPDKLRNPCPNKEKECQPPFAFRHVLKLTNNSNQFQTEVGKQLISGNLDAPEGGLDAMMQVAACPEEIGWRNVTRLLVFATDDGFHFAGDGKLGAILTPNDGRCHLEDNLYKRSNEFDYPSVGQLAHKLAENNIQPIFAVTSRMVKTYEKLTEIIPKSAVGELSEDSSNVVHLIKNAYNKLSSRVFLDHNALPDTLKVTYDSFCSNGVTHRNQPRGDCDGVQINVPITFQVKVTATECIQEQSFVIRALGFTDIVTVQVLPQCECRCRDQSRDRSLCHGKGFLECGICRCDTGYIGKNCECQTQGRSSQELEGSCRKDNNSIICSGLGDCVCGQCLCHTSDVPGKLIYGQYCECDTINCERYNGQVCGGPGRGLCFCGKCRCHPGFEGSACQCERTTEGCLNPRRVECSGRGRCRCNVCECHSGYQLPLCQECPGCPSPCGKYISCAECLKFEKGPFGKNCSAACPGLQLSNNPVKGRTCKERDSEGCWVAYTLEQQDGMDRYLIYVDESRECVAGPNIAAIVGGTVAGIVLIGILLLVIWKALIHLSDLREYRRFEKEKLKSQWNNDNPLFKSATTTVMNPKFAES
CD11b adhes enh: enhancers of CD11b/CD18 adhesion to fibrinogen, primary screen, K562 cells, luminescence; ATPlite luminescence; Integrin beta-2 (Homo sapiens) + Integrin alpha-M (Homo sapiens), P05107+P11215; activation, % at 10 µM; 93,000 tested, 0.07% active; AID 1499, 2009;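 active = 10 µM primary screen giving 50% or more activity, confirmed by 40% or more on retest at that dose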
The depositor's hits bear a star.

Screening CCOC(=O)c1cnc(SC2CCc3ccccc3C2=O)nc1N (stereo not given) returned MT1-MMP txn act 1.5, Calb biofilm kill 6.9, SF-1 act 17.9, RORA act 41.0, CD11b adhes inh 40.0 and CD11b adhes enh 0.0.
`CC(C)(C)c1cc(C(c2cccnc2)N2CCN(CCO)CC2)cc(C(C)(C)C)c1O` (stereo not given) gave Calb biofilm kill -0.4, SF-1 act -33.9, RORA act 13.2, CD11b adhes inh 52.3* and CD11b adhes enh -5.7.
`O=C(O)c1ccc(Cl)c(S(=O)(=O)NCc2ccco2)c1` gave MT1-MMP txn act 1.7, Calb biofilm kill 3.5, SF-1 act 1.5, RORA act -17.1, CD11b adhes inh -8.6 and CD11b adhes enh -0.4.
For O=C(NCCC1=CCCCC1)c1ccc(CN2CCOCC2)cc1 the results were MT1-MMP txn act 1.6, SF-1 act 39.9 and RORA act 96.0*.
O=C(NCCN1CCOCC1)c1cc(-c2cccs2)on1 was read as MT1-MMP txn act 1.2, SF-1 act 34.6 and RORA act 67.5*.
For CCCCCCN(C(=O)CCCCCN1C(=O)NC(c2ccccc2-c2ccccc2)C(C(=O)OCc2ccccc2)=C1C)C(C(=O)NCCCC)c1ccc(OCC(=O)OC)c(C(=O)OC)c1 (stereo not given) the results were MT1-MMP txn act 1.1.
COc1c(O)c(O)cc2c1oc1c3cc(C)ccc3oc(=O)c21 was read as MT1-MMP txn act 1.1.
`O=C(CSCC(=O)N1CCOCC1)Nc1nc(-c2ccc3c(c2)OCO3)cs1` gave MT1-MMP txn act 1.5, Calb biofilm kill -2.7, SF-1 act 48.2, RORA act 52.3*, CD11b adhes inh 6.6 and CD11b adhes enh 2.6.
COC(=O)c1c(-c2ccc(C)cc2)csc1NC(=O)Cc1ccc(OC)c(OC)c1 was read as CD11b adhes inh 54.4* and CD11b adhes enh -3.6.
Screening Cc1ccc(S(=O)(=O)N(C)/N=C/C=C/c2ccccc2)cc1 returned CD11b adhes inh 15.3 and CD11b adhes enh -0.4.
`O=C(Cc1ccccc1)NC1c2ccccc2-c2ccccc21` gave CD11b adhes inh 1.6 and CD11b adhes enh 6.8.
`CCOC(=O)c1c(NS(=O)(=O)c2ccc(Br)cc2)sc2c1CCC2` gave MT1-MMP txn act 1 and Calb biofilm kill 7.2.
CCCC1=NN2C(=N)/C(=C\c3ccc(SCc4ccco4)o3)C(=O)N=C2S1 was read as MT1-MMP txn act 1.5, Calb biofilm kill 2.4, CD11b adhes inh 64.5* and CD11b adhes enh 4.2.
CCOC(=O)C1CCCN(c2ncnc3c2cnn3-c2ccc(OC)cc2)C1 (stereo not given) was read as MT1-MMP txn act 1.2, Calb biofilm kill 4.7, SF-1 act 58.0*, RORA act 41.5, CD11b adhes inh -6.9 and CD11b adhes enh 1.2.
CCCCSc1nnc(-c2ccccc2)c2ccccc12 was read as CD11b adhes inh 58.4 and CD11b adhes enh 6.5.
Screening Nc1nc2sc3c(c2c(=O)s1)CCCC3 returned MT1-MMP txn act 1.3, Calb biofilm kill 10.0, SF-1 act 55.9*, RORA act 10.6, CD11b adhes inh -8.6 and CD11b adhes enh 0.2.
`Cc1nc2c(-c3ccccc3)c(C)nn2c(N)c1-c1ccccc1` gave MT1-MMP txn act 1.4 and Calb biofilm kill 0.2.
For CCCc1nc(-c2ccc(-c3ccc(F)cc3)cc2)no1 the results were MT1-MMP txn act 1.4, Calb biofilm kill 4.7, SF-1 act 53.3*, RORA act 17.7, CD11b adhes inh 18.3 and CD11b adhes enh -1.1.
Screening CCC/C=C(\CCC)C(NC(=O)C(C)(C)C)c1ccc(C(=O)OC)cc1 (stereo not given) returned MT1-MMP txn act 1.1.
`CNC(=O)COC(=O)/C=C/c1c(C)nn(-c2ccccc2)c1C` gave CD11b adhes inh -8.5 and CD11b adhes enh 2.8.
Screening CCOC(=O)C1=C(Cc2ccc(C)cc2)C(=O)c2ccccc2C1=O returned MT1-MMP txn act 1.2, Calb biofilm kill -2.9, CD11b adhes inh 90.2* and CD11b adhes enh -7.2.
Screening O=C(C[n+]1cc2ccccc2c2ccccc21)c1ccccc1 returned CD11b adhes inh -4.7 and CD11b adhes enh -3.1.
`Cc1cc2n(n1)C(c1ccc(N(C)C)cc1)Nc1ccccc1-2` (stereo not given) gave MT1-MMP txn act 1.3, Calb biofilm kill 9.6, SF-1 act 75.0*, RORA act 13.1, CD11b adhes inh -2.7 and CD11b adhes enh 7.6.
`CCC(CC)c1nnc(NC(=O)[C@@H](NC(=O)c2cccc(C)c2)C(C)C)s1` gave CD11b adhes inh 6.2 and CD11b adhes enh -1.0.
For c1ccc(-c2nc(-c3cccnc3)n[nH]2)cc1 the results were CD11b adhes inh 3.0 and CD11b adhes enh 2.5.
For COCc1cc(C)nc2sc(C(=O)Nc3nccs3)c(N)c12 the results were MT1-MMP txn act 1.4, Calb biofilm kill 7.1, SF-1 act 92.1*, RORA act 31.2, CD11b adhes inh -6.6 and CD11b adhes enh 3.1.
Screening O=C(Nc1cccc(-c2nc3cc(Cl)ccc3o2)c1)C1CCCO1 (stereo not given) returned MT1-MMP txn act 1.2, Calb biofilm kill 5.1, SF-1 act 80.9*, RORA act 37.3, CD11b adhes inh 2.3 and CD11b adhes enh 1.9.
O=C(NNC1=C(C(=O)C(F)(F)F)CCC1)c1ccc(Cl)cc1 was read as MT1-MMP txn act 1.2, Calb biofilm kill 8.1, CD11b adhes inh 95.8* and CD11b adhes enh -14.8.
C=CCn1c(-c2ccccc2)c[nH]c1=S was read as MT1-MMP txn act 1.6, Calb biofilm kill 4.3, SF-1 act 52.9*, RORA act 5.9, CD11b adhes inh -13.7 and CD11b adhes enh 0.6.
`O=C(Nc1ccc2c(c1)OCO2)c1ccc(CN2CCOCC2)cc1` gave MT1-MMP txn act 1.5, Calb biofilm kill 4.9, SF-1 act 51.7*, RORA act 49.4*, CD11b adhes inh 9.6 and CD11b adhes enh 20.7.
For COC(=O)C1=C(C)N(CCCC(=O)O)C(=O)NC1c1cccc(OC)c1 (stereo not given) the results were MT1-MMP txn act 1.1.
